Laboratory results taken from article PMC12530853 (RSC Advances, 2025).
Values after ≈ are worked out from the molar mass of the structure shown. “Also recorded” adds a separate entry of the source.

What was measured:
[1] = system: CYP24A1 mRNA in HEK293T cells; assay: CYP24A1 mRNA levels by quantitative PCR; type: cell-based
[2] = system: C. albicans ATCC 14053; assay: Minimum inhibitory concentration; type: cell-based; details: Candida albicans, ATCC14053, read-out: Minimum inhibitory concentration (MIC) C. albicans ATCC 14053
Summary of the method: (§1)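 Exponential-phase yeast were washed three times in PBS and suspended at 1 × 10^3 CFU/mL in RPMI 1640. Test compound and fluconazole comparator were twofold serially diluted in microplates, each concentration in triplicate wells. Growth was read as OD600, from which the MIC was determined.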

[3] = system: C. albicans ATCC 10231; assay: Minimum inhibitory concentration; type: cell-based; details: Candida albicans, ATCC10231, read-out: Minimum inhibitory concentration (MIC) C. albicans ATCC 10231
Summary of the method: as §1

[4] = system: rabbit red blood cells; assay: Hemolysis assay; type: cell-based
Summary of the method: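 Rabbit erythrocytes (4% v/v in PBS) were mixed 1:1 with test compound in PBS, giving final concentrations of 2–256 μg mL−1, and incubated for 1 h at 37 °C. Samples were centrifuged at 1000g for 5 min and supernatant A490 was read. Controls were 1% Triton X-100 and PBS. Hemolysis (%) = [(sample − PBS)/(Triton − PBS)] × 100, in triplicate.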

[5] = system: C. albicans ATCC 10231 biofilm; assay: Inhibition of biofilm formation; type: cell-based; details: in vitro
Summary of the method: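 Exponential-phase fungi at 1 × 10^6 CFU mL−1 in RPMI 1640 were allowed to adhere for 1.5 h at 37 °C, then washed twice with PBS. Fresh RPMI containing graded concentrations of test compound was added for 24 h at 37 °C in the dark. Adherent cells were stained for 3 h at 37 °C and OD was read. Results are given as % inhibition of formation.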

[6] = system: C. albicans ATCC 10231; assay: SYTOX Green membrane integrity assay; type: cell-based; details: 4 × MIC; over 20 min
Summary of the method: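 Overnight C. albicans was washed three times in PBS and set to OD600 0.2 in PBS. Cells were loaded with 0.3 μM SYTOX Green in the dark. Once the signal plateaued, test compound in PBS/DMF (final DMF 0.5%) was added. Fluorescence (ex 504 nm, em 523 nm) was monitored continuously for 1–2 h.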

[7] = system: C. albicans ATCC 10231; assay: Time–kill kinetics; type: cell-based; details: 8 × MIC, after 8 h
Summary of the method: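 C. albicans in exponential phase was diluted to 1.5 × 10^6 cells per mL in RPMI 1640, in 5 mL tubes. Drug was added and tubes were shaken at 200 rpm and 30 °C. 100 μL aliquots went to microtiter wells, were incubated at 37 °C, and OD600 was read to estimate cell concentration.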

[8] = system: F. solani 46492; assay: Activity against additional fungal strains; type: cell-based; details: Table 2; no quantity or unit printed
Summary of the method: (§2)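 Fungi in exponential phase were washed three times in PBS and resuspended at 1 × 10^3 CFU mL−1 in RPMI 1640. Test compound and fluconazole were serially diluted twofold in 96-well plates, in triplicate wells per concentration. MIC was derived from OD600 readings.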

[9] = system: A. brasiliensis TCC 16404; assay: Activity against additional fungal strains; type: cell-based; details: Table 2; no quantity or unit printed
Summary of the method: as §2

[10] = system: C. albicans ATCC 90028; assay: Activity against additional fungal strains; type: cell-based; details: Table 2; no quantity or unit printed
Summary of the method: as §2

[11] = system: C. albicans ATCC 24433; assay: Activity against additional fungal strains; type: cell-based; details: Table 2; no quantity or unit printed
Summary of the method: as §2

[12] = system: C. albicans ATCC 10231; assay: Drug-resistance study; type: cell-based; details: after 28 serial passages
Summary of the method: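 Resistance development in C. albicans: the MIC of the test compound was first determined by the fungal broth microdilution method, then that determination was repeated continuously over 28 days.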

[13] = system: F. solani 52628; assay: Activity against additional fungal strains; type: cell-based; details: Table 2; no quantity or unit printed
Summary of the method: as §2

[14] = Cytotoxicity, CCK-8 assay; type: cell-based; details: human, Caco-2
[15] = Cytotoxicity, CCK-8 assay; type: cell-based; details: human, HUVECs (human umbilical vein endothelial cells)
[16] = system: C. albicans ATCC 10231 biofilm; assay: Biofilm eradication; type: cell-based; details: in vitro
Summary of the method: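 Overnight C. albicans was adjusted to 1 × 10^6–10^7 CFU mL−1 and grown statically for 24 h at 37 °C to give mature biofilms. After two PBS rinses, biofilms were treated with test compound in fresh medium for 24 h at 37 °C; amphotericin B was the positive control and medium alone the negative control. Staining used 0.1% crystal violet for 15 min, then 95% ethanol solubilisation and OD590. Eradication (%) = [1 − OD_test/OD_negative] × 100.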

[17] = system: metabolic clearance of 1,25(OH)2D3 in HEK293T cells; assay: Retention of 1,25; type: cell-based; details: 10^−7 M compound; after 24 h; LC-MS/MS
[18] = target: T1, CYP24A1 (Homo sapiens, UniProt Q07973); assay: CYP24-inhibition assay; type: biochemical
T1 sequence (Q07973 36-514): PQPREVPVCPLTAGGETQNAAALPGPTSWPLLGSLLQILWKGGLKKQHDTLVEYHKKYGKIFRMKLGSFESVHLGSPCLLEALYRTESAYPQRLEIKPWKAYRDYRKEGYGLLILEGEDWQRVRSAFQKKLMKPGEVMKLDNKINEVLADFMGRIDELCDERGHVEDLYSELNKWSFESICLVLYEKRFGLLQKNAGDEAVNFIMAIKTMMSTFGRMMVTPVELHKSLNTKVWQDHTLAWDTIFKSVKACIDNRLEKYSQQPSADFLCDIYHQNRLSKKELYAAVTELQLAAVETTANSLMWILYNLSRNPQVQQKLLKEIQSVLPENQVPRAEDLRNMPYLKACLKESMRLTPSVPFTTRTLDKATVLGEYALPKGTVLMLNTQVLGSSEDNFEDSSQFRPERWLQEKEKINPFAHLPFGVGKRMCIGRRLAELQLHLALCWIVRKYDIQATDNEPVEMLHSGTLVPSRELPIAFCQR
Summary of the method: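 Reconstituted system: 5 nM CYP24, 0.5 μM adrenodoxin and 0.05 μM adrenodoxin reductase in 100 mM Tris–HCl pH 7.4 with 1 mM EDTA. Test compound (50–200 μM) was preincubated for 15 min at room temperature. 5 μM 1,25-D3 and 1 mM NADPH were then added for 10 min at 37 °C. The reaction was stopped with 4 volumes of chloroform/methanol 3:1, and conversion was measured by C18 HPLC with UV detection at 265 nm.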

[19] = system: FO MYA 3461; assay: Activity against additional fungal strains; type: cell-based; details: Table 2; no quantity or unit printed
Summary of the method: as §2

[20] = Calcein leakage assay; details: liposomes mimicking fungal membranes
Summary of the method: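 Large unilamellar vesicles of DOPC/DOPE/PI (2:1:1) with 15 wt% ergosterol were made by film hydration in 80 mM calcein, 50 mM HEPES, 100 mM NaCl, 0.3 mM EDTA, pH 7.4. They were freeze–thawed 10×, extruded through 100 nm filters, gel-filtered, and quantified by total phosphorus. Test compound was added in HEPES buffer with 5% DMF. Read at ex 490/em 520 nm; % leakage = (Ft−Fmin)/(Fmax−Fmin)×100, with Fmax from 1% Triton X-100.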

[21] = system: various bacteria and fungi; assay: Broad-spectrum antibacterial and antifungal MIC; type: cell-based; details: read-out: MIC (broad-spectrum antibacterial and antifungal activity)

## C=C1/C(=C\C=C2/CCC[C@]3(C)[C@@H]([C@H](C)CCCC(C)(C)O)CC[C@@H]23)C[C@@H](O)C[C@@H]1O [1,25(OH)2D3, 1,25-dihydroxyvitamin D3, reference compound]
[1]; 10^−9 M, 24 h, HEK293T cells
  CYP24A1 mRNA levels, 1,25(OH)2D3 alone: significantly increased

## Cc1ccc(C=Nc2nc[nH]n2)c(O)c1 [3a, 2-{[(1H-1,2,4-Triazol-3-yl)imino]methyl}-5-methylphenol]
[2]
  MIC: 128 µg/mL (≈ 633 µM)
[3]
  MIC: 64 µg/mL (≈ 316 µM)

## O=[N+]([O-])c1ccc(C=Nc2nc[nH]n2)c(O)c1 [3b, 2-{[(1H-1,2,4-Triazol-3-yl)imino]methyl}-5-nitrophenol]
[2]
  MIC: 64 µg/mL (≈ 274 µM)
[3]
  MIC: 64 µg/mL (≈ 274 µM)

## Oc1ccc(O)c(C=Nc2ncn[nH]2)c1 [3c, 2-{[(1H-1,2,4-Triazol-5-yl)imino]methyl}benzene-1,4-diol]
[4]; 16–128 μg mL^−1, 37 °C, 1 h
  Hemolysis of rabbit red blood cells: no significant hemolysis
[4]; rabbit red blood cells
  Half hemolytic concentration (HC50): > 256 µg/mL
[1]; 3c 10^−10 M + 1,25(OH)2D3 10^−9 M, 24 h, relative to 1,25(OH)2D3 alone
  CYP24A1 mRNA expression, co-treatment with 1,25(OH)2D3: markedly enhanced
[1]; 10^−7 M, HEK293T cells, versus solvent control
  CYP24A1 mRNA expression, compound alone: did not affect; also recorded: did not alter
[1]; cellular models, combined with 1,25(OH)2D3
  Up-regulation of CYP24A1 mRNA levels when combined with 1,25(OH)2D3: approximately twofold
[5]
  Inhibition of C. albicans biofilm formation: effectively inhibited
[6]
  SYTOX Green fluorescence (membrane integrity): gradual increase in fluorescence
[7]
  Time–kill: growth of C. albicans ATCC 10231: complete inhibition
[8]
  Interaction against varied fungal strains: F. solani 46492: 32
[9]
  Interaction against varied fungal strains: A. brasiliensis TCC 16404: 32
[2]
  MIC: 16 µg/mL (≈ 78.4 µM)
[10]
  Interaction against varied fungal strains: C. albicans ATCC 90028: 16
[11]
  Interaction against varied fungal strains: C. albicans ATCC 24433: 16
[12]
  Increase of MIC value in resistance development: no more than 8 fold
[13]
  Interaction against varied fungal strains: F. solani 52628: 32
[14]
  viability at 24 h, 64 μg mL^−1: > 95%
  viability at 24 h, 128 μg mL^−1: > 80%
[15]
  viability at 24 h, 64 μg mL^−1: > 95%
  viability at 24 h, 128 μg mL^−1: > 80%
[16]
  Disruption of pre-formed mature biofilms: significantly disrupted
[17]
  Average concentration of 1,25(OH)2D3 remaining in HEK293T cell culture: 495 pM
[18]
  IC50: 202 µM
[18]; read-out: Inhibition of CYP24A1
  inhibition at 100 µM: 32%
[19]
  Interaction against varied fungal strains: FO MYA 3461: 32
[20]
  Calcein leakage from LUVs: induced leakage of the contents in a dose-dependent manner
[21]
  MIC: 16 µg/mL (≈ 78.4 µM)
[3]
  MIC: 16 µg/mL (≈ 78.4 µM)

## Oc1ccc(Cl)cc1C=Nc1ncn[nH]1 [3d, 2-{[(1H-1,2,4-Triazol-5-yl)imino]methyl}-4-chlorophenol]
[2]
  MIC: 128 µg/mL (≈ 575 µM)
[3]
  MIC: 128 µg/mL (≈ 575 µM)

## CS(=O)(=O)c1ccc(C=Nc2ncn[nH]2)cc1 [3e, 1-[4-(Methylsulfonyl)phenyl]-N-(1H-1,2,4-triazol-5-yl)methanimine]
[2]
  MIC: 128 µg/mL (≈ 511 µM)
[3]
  MIC: 128 µg/mL (≈ 511 µM)

## C(=Nc1ncn[nH]1)c1ccc(-c2ccccc2)cc1 [3f, 1-[(1,1′-Biphenyl)-4-yl]-N-(1H-1,2,4-triazol-5-yl)methanimine]
[2]
  MIC: 128 µg/mL (≈ 516 µM)
[3]
  MIC: 128 µg/mL (≈ 516 µM)

## Clc1ccc(C=Nc2ncn[nH]2)cc1 [3g, 1-(4-Chlorophenyl)-N-(1H-1,2,4-triazol-5-yl)methanimine]
[2]
  MIC: > 256 µg/mL
[3]
  MIC: > 256 µg/mL

## C(=Nc1ncn[nH]1)c1ccncc1 [3h, 1-(Pyridin-4-yl)-N-(1H-1,2,4-triazol-5-yl)methanimine]
[2]
  MIC: > 256 µg/mL
[3]
  MIC: > 256 µg/mL

## O=[N+]([O-])c1ccc(C=Nc2ncn[nH]2)cc1 [3i, 1-(4-Nitrophenyl)-N-(1H-1,2,4-triazol-5-yl)methanimine]
[2]
  MIC: 128 µg/mL (≈ 589 µM)
[3]
  MIC: 128 µg/mL (≈ 589 µM)

## COc1ccc(C=Nc2ncn[nH]2)cc1 [3j, 1-(4-Methoxyphenyl)-N-(1H-1,2,4-triazol-5-yl)methanimine]
[2]
  MIC: > 256 µg/mL
[3]
  MIC: > 256 µg/mL

## Oc1ccc(C=Nc2ncn[nH]2)cc1 [3k, 4-{[(1H-1,2,4-Triazol-5-yl)imino]methyl}phenol]
[2]
  MIC: > 256 µg/mL
[3]
  MIC: > 256 µg/mL

## O=C(O)c1ccc(C=Nc2ncn[nH]2)cc1 [3l, 4-{[(1H-1,2,4-Triazol-5-yl)imino]methyl}benzoic acid]
[2]
  MIC: > 256 µg/mL
[3]
  MIC: > 256 µg/mL

## C[C@@H]1C/C=C/C=C/C=C/C=C/[C@H](O[C@@H]2O[C@H](C)[C@@H](O)[C@H](N)[C@@H]2O)C[C@@H]2O[C@](O)(C[C@@H](O)C[C@H]3O[C@@H]3/C=C/C(=O)O1)C[C@H](O)[C@H]2C(=O)O [Natamycin, reference compound]
[8]
  Interaction against varied fungal strains: F. solani 46492: 8
[9]
  Interaction against varied fungal strains: A. brasiliensis TCC 16404: 8
[2]
  MIC: 8 µg/mL (≈ 12 µM)
[10]
  Interaction against varied fungal strains: C. albicans ATCC 90028: 8
[11]
  Interaction against varied fungal strains: C. albicans ATCC 24433: 8
[13]
  Interaction against varied fungal strains: F. solani 52628: 8
[19]
  Interaction against varied fungal strains: FO MYA 3461: 8
[3]
  MIC: 8 µg/mL (≈ 12 µM)
